From ChEMBL document CHEMBL1149157, “Synthesis and structure-activity relationship of novel antitumoral platinum xanthate complexes” (J Med Chem, 2004)

Experiments:
Assay type in all cases: functional, cell-based, Homo sapiens
SK-OV-3 [1] = assay: Cytotoxic activity was determined in vitro in SK-OV-3 cell line culture at pH 7.4
Summary of the method: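 With 1×10^6 cells/plate seeded, medium was changed the next day to pH 7.4 (2.2 g NaHCO3/L) under 5% CO2. Cells were exposed 2 h at 37°C in quadruplicate to a 1:2 series of 50–0.8 µg/mL (acetone ≤5%), then given drug-free pH 7.4 medium until controls were confluent. Crystal violet read at 550 nm after formaldehyde fixation. IC50 from curves; mean of four assays ± SD.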

MCF7 [2] = assay: Cytotoxic activity was determined in vitro in MCF-7 cell line culture at pH 7.4
Summary of the method: (§1)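 Using pH 7.4 medium (2.2 g NaHCO3/L) on cells plated a day earlier at 2×10^6/plate, with equilibration in 5% CO2. Compounds were applied for 2 h at 37°C in quadruplicate at 50–0.8 µg/mL (1:2; acetone ≤5%), followed by drug-free pH 7.4 medium until controls were confluent. Fixed and stained with crystal violet, dye eluted with ethanol/1% acetic acid, read at 550 nm. IC50 from curves, mean of four ± SD.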

SK-MEL-25 [3] = assay: Cytotoxic activity was determined in vitro in SK-MEL-25 cell line culture at pH 6.8
Summary of the method: (§2)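 Seeded at 2×10^6 cells/plate. Next day, switched to pH 6.8 medium (1.3 g NaHCO3/L, serum acidified with 1 N HCl) and equilibrated in 5% CO2. Exposed for 2 h at 37°C in quadruplicate to 50–0.8 µg/mL (1:2 series; acetone ≤5%), then given drug-free pH 7.4 medium until controls were confluent. Read by formaldehyde fixation and crystal violet at 550 nm. IC50 from dose–response curves, mean of four assays ± SD.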

Calu-6 [4] = assay: Cytotoxic activity was determined in vitro in Calu-6 cell line culture at pH 7.4
Summary of the method: (§3)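 Plated at 2×10^6 cells/plate. After one day, medium was replaced with pH 7.4 medium (2.2 g NaHCO3/L) and equilibrated under 5% CO2. Cells got 2 h at 37°C, in quadruplicate, of a 1:2 series 50–0.8 µg/mL (acetone ≤5%), then drug-free pH 7.4 medium for 24–96 h until controls were confluent. Fixed with 3% formaldehyde, stained with 1% crystal violet, A550. IC50 from dose–response curves; mean of four assays ± SD.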

KB [5] = assay: Cytotoxic activity was determined in vitro in KB cell line culture at pH 7.4; summary of the method: as §1
SK-MEL-25 [6] = assay: Cytotoxic activity was determined in vitro in SK-MEL-25 cell line culture at pH 7.4; summary of the method: as §3
LXF-289 cell line [7] = assay: Cytotoxic activity was determined in vitro in LXF-289 cell line culture at pH 7.4; summary of the method: as §3
SK-OV-3 [8] = assay: Cytotoxic activity was determined in vitro in SK-OV-3 cell line culture at pH 6.8
Summary of the method: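 SK-OV-3 seeded at 1×10^6 cells/plate. Next day, placed in pH 6.8 medium (1.3 g NaHCO3/L, HCl-treated serum, 5% CO2). Given 2 h at 37°C, in quadruplicate, of 50–0.8 µg/mL (1:2; acetone ≤5%), then drug-free pH 7.4 medium until controls were confluent. Formaldehyde-fixed and crystal violet-stained, A550. IC50 from dose–response curves, mean of four assays ± SD.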

Calu-6 [9] = assay: Cytotoxic activity was determined in vitro in Calu-6 cell line culture at pH 6.8; summary of the method: as §2
LXF-289 cell line [10] = assay: Cytotoxic activity was determined in vitro in LXF-289 cell line culture at pH 6.8; summary of the method: as §2
MCF7 [11] = assay: Cytotoxic activity was determined in vitro in MCF-7 cell line culture at pH 6.8
Summary of the method: (§4)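 Cells at 2×10^6/plate were moved the next day into pH 6.8 medium (1.3 g NaHCO3/L; serum given 1 N HCl; 30 min 5% CO2). Treated 2 h at 37°C, quadruplicate, 50–0.8 µg/mL in 1:2 steps (acetone ≤5%), then grown in drug-free pH 7.4 medium to control confluence. Crystal violet stain eluted with ethanol/1% acetic acid before A550. IC50 from curves, mean of four assays ± SD.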

KB [12] = assay: Cytotoxic activity was determined in vitro in KB cell line culture at pH 6.8; summary of the method: as §4

Row | Substance | IC50 (SK-OV-3 [1]) [µM] | IC50 (MCF7 [2]) [µM] | IC50 (SK-MEL-25 [3]) [µM] | IC50 (Calu-6 [4]) [µM] | IC50 (KB [5]) [µM] | IC50 (SK-MEL-25 [6]) [µM] | IC50 (LXF-289 cell line [7]) [µM] | IC50 (SK-OV-3 [8]) [µM] | IC50 (Calu-6 [9]) [µM] | IC50 (LXF-289 cell line [10]) [µM] | IC50 (MCF7 [11]) [µM] | IC50 (KB [12]) [µM]
1 | 2,6-bis(2,2-dimethylpropoxy)-1,3,5,7-tetrathia-4-platinaspiro[3.3]heptane | > 86 | > 86 | 72 | 27 | > 96 | 83 | 75 | > 86 | 25 | 59 | 62 | > 96
2 | 2,6-bis(pentan-3-yloxy)-1,3,5,7-tetrathia-4-platinaspiro[3.3]heptane | 5 | 6 | 5 | 5 | 5 | 9 | 10 | 8 | 3 | 8 | 5 | 4
3 | 2,6-dicyclobutoxy-1,3,5,7-tetrathia-4-platinaspiro[3.3]heptane | 19 | 21 | 7 | 7 | 20 | 12 | 44 | 17 | 3 | 37 | 11 | 6
